Reference: ChEMBL document CHEMBL1795205, “The new 5- or 6-azapyrimidine and cyanuric acid derivatives of l-ascorbic acid bearing the free C-5 hydroxy or C-4 amino group at the ethylenic spacer: CD-spectral absolute configuration determination and biological activity evaluations” (Eur J Med Chem, 2011)
pIC50: −log10 of the molar value. The source made the active and inactive calls. The calls are words filed in the database; no cut-off is given here.

Legend:
HeLa [1] = test: Induction of cell cycle arrest in human HeLa cells assessed as accumulation at G2/M phase at 1 uM after 24 hrs by flow cytometry relative to control; assay type: functional
Method in brief: (§1)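 Cells were seeded at 3×10⁵ per well in 6-well plates and treated after overnight incubation for 24 and 48 h. They were trypsinized, washed three times in PBS, fixed in cold ethanol and stored at −20 °C. Pellets were washed twice in PBS and treated with RNase A at 37 °C for 15 min, then stained with PI for 30 min in the dark. DNA content was measured by flow cytometry.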

HeLa [2] = test: Induction of cell cycle arrest in human HeLa cells assessed as accumulation at subG1 phase at 5 uM after 48 hrs by flow cytometry relative to control; assay type: functional; method in brief: as §1
HeLa [3] = test: Cytostatic activity against human HeLa cells assessed as inhibition of cell proliferation after 72 hrs by MTT assay; assay type: functional, cell-based
Method in brief: (§2)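 Monolayer cells grown in DMEM with 10% FBS were seeded on day 0 at 3000–6000 cells/well, set by each line's doubling time. Agents were added the next step in five 10-fold dilutions (0.01–100) for 72 h, with DMSO ≤0.1% and a solvent control. MTT absorbance was converted to percentage growth versus untreated wells on the same plate. Where all PGs exceeded 50, the top concentration was reported as ">". ANOVA/Tukey, p<0.05.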

SW-620 [4] = test: Induction of cell cycle arrest in human SW620 cells assessed as accumulation at G2/M phase at 5 uM after 48 hrs by flow cytometry (reference value: 11.9 +/- 2.33%); assay type: functional
HeLa [5] = test: Induction of cell cycle arrest in human HeLa cells assessed as accumulation at G1 phase at 1 uM after 48 hrs by flow cytometry relative to control; assay type: functional; method in brief: as §1
MIA PaCa-2 [6] = test: Induction of cell cycle arrest in human MIAPaCa2 cells assessed as accumulation at subG1 phase at 1 uM after 48 hrs by flow cytometry (reference value: 0.20 +/- 0.06%); assay type: functional
MIA PaCa-2 [7] = test: Induction of cell cycle arrest in human MIAPaCa2 cells assessed as accumulation at S phase at 1 uM after 48 hrs by flow cytometry (reference value: 46 +/- 8.13%); assay type: functional
MIA PaCa-2 [8] = test: Induction of cell cycle arrest in human MIAPaCa2 cells assessed as accumulation at G2/M phase at 5 uM after 24 hrs by flow cytometry (reference value: 10.3 +/- 0.07%); assay type: functional
HeLa [9] = test: Induction of cell cycle arrest in human HeLa cells assessed as accumulation at subG1 phase at 1 uM after 24 hrs by flow cytometry relative to control; assay type: functional; method in brief: as §1
SW-620 [10] = test: Induction of cell cycle arrest in human SW620 cells assessed as accumulation at subG1 phase at 5 uM after 48 hrs by flow cytometry (reference value: 0.18 +/- 0.036%); assay type: functional
HeLa [11] = test: Induction of cell cycle arrest in human HeLa cells assessed as accumulation at subG1 phase at 1 uM after 48 hrs by flow cytometry relative to control; assay type: functional; method in brief: as §1
MIA PaCa-2 [12] = test: Induction of cell cycle arrest in human MIAPaCa2 cells assessed as accumulation at subG1 phase at 5 uM after 24 hrs by flow cytometry (reference value: 0.32 +/- 0.009%); assay type: functional
HeLa [13] = test: Induction of cell cycle arrest in human HeLa cells assessed as accumulation at G1 phase at 5 uM after 24 hrs by flow cytometry relative to control; assay type: functional; method in brief: as §1
HeLa [14] = test: Induction of cell cycle arrest in human HeLa cells assessed as accumulation at S phase at 5 uM after 24 hrs by flow cytometry relative to control; assay type: functional; method in brief: as §1
HeLa [15] = test: Induction of cell cycle arrest in human HeLa cells assessed as accumulation at G2/M phase at 5 uM after 48 hrs by flow cytometry relative to control; assay type: functional; method in brief: as §1
MIA PaCa-2 [16] = test: Induction of cell cycle arrest in human MIAPaCa2 cells assessed as accumulation at subG1 phase at 5 uM after 48 hrs by flow cytometry (reference value: 0.20 +/- 0.06%); assay type: functional
SW-620 [17] = test: Induction of cell cycle arrest in human SW620 cells assessed as accumulation at S phase at 5 uM after 24 hrs by flow cytometry (reference value: 37.7 +/- 0.01%); assay type: functional
HeLa [18] = test: Induction of cell cycle arrest in human HeLa cells assessed as accumulation at G1 phase at 5 uM after 48 hrs by flow cytometry relative to control; assay type: functional; method in brief: as §1
SW-620 [19] = test: Induction of cell cycle arrest in human SW620 cells assessed as accumulation at S phase at 1 uM after 48 hrs by flow cytometry (reference value: 41.7 +/- 2.47%); assay type: functional
WI-38 = test: Cytotoxicity against human WI38 cells assessed as inhibition of cell proliferation after 72 hrs by MTT assay; assay type: cell-based; conditions: WI-38, 72 h; method in brief: as §2
MIA PaCa-2 [20] = test: Induction of cell cycle arrest in human MIAPaCa2 cells assessed as accumulation at S phase at 5 uM after 24 hrs by flow cytometry (reference value: 34.3 +/- 0.07%); assay type: functional
SW-620 [21] = test: Induction of cell cycle arrest in human SW620 cells assessed as accumulation at G2/M phase at 5 uM after 24 hrs by flow cytometry (reference value: 10.7 +/- 0.07%); assay type: functional
MIA PaCa-2 [22] = test: Induction of cell cycle arrest in human MIAPaCa2 cells assessed as accumulation at G2/M phase at 1 uM after 24 hrs by flow cytometry (reference value: 10.3 +/- 0.07%); assay type: functional
SW-620 [23] = test: Induction of cell cycle arrest in human SW620 cells assessed as accumulation at G2/M phase at 1 uM after 48 hrs by flow cytometry (reference value: 11.9 +/- 2.33%); assay type: functional
SW-620 [24] = test: Induction of cell cycle arrest in human SW620 cells assessed as accumulation at subG1 phase at 5 uM after 24 hrs by flow cytometry (reference value: 0.37 +/- 0.36%); assay type: functional
HeLa [25] = test: Induction of cell cycle arrest in human HeLa cells assessed as accumulation at S phase at 1 uM after 48 hrs by flow cytometry relative to control; assay type: functional; method in brief: as §1
HepG2 = test: Cytostatic activity against human HepG2 cells assessed as inhibition of cell proliferation after 72 hrs by MTT assay; assay type: functional, cell-based; conditions: HepG2, 72 h; method in brief: as §2
SW-620 [26] = test: Induction of apoptosis in human SW620 cells at 1 to 5 uM after 24 to 48 hrs by annexin V/PI staining; assay type: functional, cell-based
Method in brief: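 Cells were seeded on slides, incubated 24 h, then exposed to compound for 24 and 48 h. They were washed with PBS and binding buffer, incubated with annexin-V for 10 min, washed with binding buffer, and stained with PI.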

SW-620 [27] = test: Induction of cell cycle arrest in human SW620 cells assessed as accumulation at G1 phase at 5 uM after 48 hrs by flow cytometry (reference value: 46.6 +/- 4.88%); assay type: functional
MIA PaCa-2 [28] = test: Cytostatic activity against human MIAPaCa2 cells assessed as inhibition of cell proliferation after 72 hrs by MTT assay; assay type: functional, cell-based; conditions: MIA PaCa-2, 72 h; method in brief: as §2
SW-620 [29] = test: Induction of cell cycle arrest in human SW620 cells assessed as accumulation at S phase at 5 uM after 48 hrs by flow cytometry (reference value: 41.7 +/- 2.47%); assay type: functional
MIA PaCa-2 [30] = test: Induction of cell cycle arrest in human MIAPaCa2 cells assessed as accumulation at S phase at 5 uM after 48 hrs by flow cytometry (reference value: 46 +/- 8.13%); assay type: functional

SMILES: Nc1ncn(C/C=C2\OC(=O)C(OCc3ccccc3)=C2OCc2ccccc2)c(=O)n1
- Activity (HeLa [1]): 11.9%
- Activity (HeLa [2]): 0.23%
- pIC50 (HeLa [3]): 5.23
- Activity (SW-620 [4]): 9.2%
- Activity (HeLa [5]): 20.1%
- Activity (MIA PaCa-2 [6]): 0.18%
- Activity (MIA PaCa-2 [7]): 64.2%
- Activity (MIA PaCa-2 [8]): 7.05%
- Activity (HeLa [9]): 0%
- Activity (SW-620 [10]): 0.21%
- Activity (HeLa [11]): 0.02%
- Activity (MIA PaCa-2 [12]): 0.21%
- Activity (HeLa [13]): 16.5%
- Activity (HeLa [14]): 72.1%
- Activity (HeLa [15]): 13.9%
- Activity (MIA PaCa-2 [16]): 0.31%
- Activity (SW-620 [17]): 58.3%
- Activity (HeLa [18]): 23.9%
- Activity (SW-620 [19]): 58.9%
- pIC50 (WI-38): 5.33
- Activity (MIA PaCa-2 [20]): 57.4%
- Activity (SW-620 [21]): 17.7%
- Activity (MIA PaCa-2 [22]): 14.9%
- Activity (SW-620 [23]): 17.9%
- Activity (SW-620 [24]): 0.2%
- Activity (HeLa [25]): 65.6%
- pIC50 (HepG2): 5.57
- Activity (SW-620 [26]): inactive
- Activity (SW-620 [27]): 39.1%
- pIC50 (MIA PaCa-2 [28]): 6.04
- Activity (SW-620 [29]): 51.8%
- Activity (MIA PaCa-2 [30]): 60.9%
